Screening results: PubChem, several laboratories
Shown are actives, neighbours in structure and some others; about 0.48% of the full set was active somewhere.
Bfl-1 A1 inh: caspase 3/7 activation in MEF A1-2A-BIM cells, primary screen, A1 inhibitor project, cell-based, luminescence, HTS; Caspase-Glo 3/7 luminescence, 3 h; percent of clofoctol response, vehicle zero; caspase activation, % (no concentration beside the values); 0.066% of 330,000 active; AID 2462, 2010;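 active = over half of replicate activation scores above 10%, or exactly half above 10 with the replicate mean above 10; inconclusive = replicate mean below 10 yet half the replicates above 10; inactive = over half of replicates below 10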
procasp3 activ: activators of human procaspase-3 D3A mutant, primary screen, biochemical, absorbance, PC-3 D3A mutant, single concentration; recombinant procaspase-3 D3A, Ac-DEVD-pNA absorbance 405 nm; AID 463141, 2010; 0.11% of 330,000 active; activation, % at 8.5 µM;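 active = activation above the mean of all tested compounds plus 3 SD, cut at about 21% in these data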;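 also: 0% = DMSO alone and 100% = DMSO wells spiked with extra 5 µM PC-3 D3A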
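Evaluation: percent activation relative to control range; Material: Procaspase-3 D3A mutant, all three cleavage aspartates alanine; Compound: single dose, 8.5 µM nominal compound, 0.8% DMSO; Replication: one well per compound; Signal: absorbance at 405 nm, 0 and 120 min; Schedule: 1 h preincubation plus 2 h reaction at 25 °C.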
Rce1 inhib: yeast Rce1p protease inhibitors, primary screen, biochemical, fluorescence, cell-free homogeneous | CAAX prenyl protease 2 (Saccharomyces cerevisiae (strain ATCC 204508 / S288c)), Q03530 | yeast membranes, quenched prenylated peptide cleavage fluorescence | calls only | 0.27% of 290,000 active;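 active = fall in fluorescence gain of 50% or more versus controls, with final raw signal at or below 3038400; inconclusive = same 50% fall but final raw signal above 3038400; inactive = fall in fluorescence gain under 50%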;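 also: plate controls were neutral control wells for no effect and wells lacking membranes for full effect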
Target sequence (Q03530 whole entry, looked up): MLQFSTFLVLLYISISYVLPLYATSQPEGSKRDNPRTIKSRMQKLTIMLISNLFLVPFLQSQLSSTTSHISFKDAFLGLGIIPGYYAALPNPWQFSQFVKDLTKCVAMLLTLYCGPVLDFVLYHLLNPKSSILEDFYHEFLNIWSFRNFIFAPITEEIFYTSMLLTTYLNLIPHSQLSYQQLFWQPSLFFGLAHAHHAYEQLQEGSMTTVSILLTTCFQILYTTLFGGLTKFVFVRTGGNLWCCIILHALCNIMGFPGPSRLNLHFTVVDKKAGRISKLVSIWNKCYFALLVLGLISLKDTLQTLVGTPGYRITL
PolyA inhibitor: polyadenylation inhibitors in yeast reporter cells, primary screen, luminescence, S. cerevisiae; activity score, % at 12 µM; S. cerevisiae SKY197-pL101 polyadenylation reporter, beta-gal luminescence; efflux-impaired pdr1/pdr3 knockout yeast; score 100 = 6 SD above DMSO; 0.02% of 300,000 active;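 active = lowest replicate activity score at least 50, where 100 means six control SD above control mean; inconclusive = lowest score under 50 but half or more replicates reach 50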;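 also: yeast exposed to compound for 9 h at 30 °C; higher score means more reporter readthrough which indicates perturbed polyadenylation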
procasp7 counter: procaspase-7 activators, primary screen, counter-screen for procaspase-3 activator project, biochemical, absorbance, HTS, human; Caspase-7 (Homo sapiens), P55210; recombinant procaspase-7, Ac-DEVD-pNA absorbance 405 nm; D23A/D198A/D206A triple mutant, cannot self-cleave; scale: DMSO 0, 5 µM enzyme 100; activation, % at 8.5 µM; 0.093% of 330,000 active;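 active = percent activation above the screen-wide mean plus 3 SD, cut at about 25% in these data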
Target sequence (P55210 whole entry D23A/D198A/D206A): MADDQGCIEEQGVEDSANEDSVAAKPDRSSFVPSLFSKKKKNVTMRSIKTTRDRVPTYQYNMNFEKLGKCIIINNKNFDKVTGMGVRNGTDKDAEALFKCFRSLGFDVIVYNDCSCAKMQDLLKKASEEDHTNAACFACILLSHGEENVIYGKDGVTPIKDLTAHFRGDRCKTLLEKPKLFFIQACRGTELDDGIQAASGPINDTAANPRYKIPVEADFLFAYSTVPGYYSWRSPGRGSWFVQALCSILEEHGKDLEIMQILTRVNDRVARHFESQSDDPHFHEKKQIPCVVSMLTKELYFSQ
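Replicates: singlicate. Assay system: Procaspase-7 triple mutant (PC-7 D3A). Signal: 405 nm absorbance of p-nitroaniline. Times: 1 h preincubation, 2 h reaction. Buffer or medium: Zinc-free HEPES pH 7.4 with 300 mM NaCl, 0.01% Triton X-100. Also added: DEVD-pNA substrate. Benchmarks: DMSO wells as 0%, DMSO with 5 µM added PC-7 as 100%.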
procasp7 triplic: procaspase-7 activators, counter-screen for procaspase-3 activator project, biochemical, absorbance, triplicate, human; shares compounds with procasp3 activ; recombinant procaspase-7, Ac-DEVD-pNA absorbance; asp23/198/206-to-Ala mutant, cannot self-cleave; activation, % at 8.5 µM; 210 tested, under 10 active; AID 488941, 2010;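 active = mean activation above a set limit taken from an earlier procaspase-7 screen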;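 also: 0% = DMSO wells and 100% = DMSO plus 5 µM procaspase-7 enzyme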
proCasp3 confirm: activators of human procaspase-3 D3A mutant, confirmation, biochemical, absorbance, PC-3 D3A mutant, triplicate; shares compounds with procasp3 activ; recombinant PC-3 D3A, Ac-DEVD-pNA absorbance 405 nm; 100% is higher-enzyme control; 10% of 210 active; activation, % at 8.5 µM;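 active = mean activation above a set limit carried over from the earlier primary screen, cut at about 22% in these data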
Active calls of the source: *; i = inactive; ? = inconclusive; / = no result given; + = active, no number.

SMILES | Bfl-1 A1 inh | procasp3 activ | Rce1 inhib | PolyA inhibitor | procasp7 counter | procasp7 triplic | proCasp3 confirm
CCOC(=O)CC(=O)CSc1nc2sc(C)cc2c(=O)n1Cc1ccco1 | -1 | 59* | i | -6 | 0 | -2 | -1
Cc1ccc(OCC(=O)NC2CCS(=O)(=O)C2)c([N+](=O)[O-])n1 (centres undefined) | 1 | 21* | i | 14 | -4 | 4 | 5
COc1ccc(C2CC(c3cccc(F)c3)=NN2c2ccc(S(N)(=O)=O)cc2)cc1 (centres undefined) | / | 37* | / | / | 20 | -22 | -12
CC1CC(C)(C)CC2(C1)NC(=O)N(CC(=O)Nc1ccc3[nH]c(=O)[nH]c3c1)C2=O (centres undefined) | 0 | 37* | / | / | 0 | 2 | 4
O=C(/C=C/c1ccccc1Cl)Nc1ccccc1 | -7 | -10 | i | 15 | 6 | / | /
CCCC(=O)Nc1cc(-c2nn(C)c(=O)c3ccccc23)ccc1N1CCOCC1 | -1 | 6 | i | -6 | 11 | / | /
COc1ccccc1OCCCCNC(C)(C)C | 1 | 26* | i | -3 | 8 | 2 | 2
CCCCOn1c(C)c(C(=O)OCC)c2c3nonc3ccc21 | 1 | 24* | i | -3 | 22 | 13 | 25*
CCn1c(SC(C)C(=O)NCC2CCCO2)nc2ccccc21 (centres undefined) | 0 | 39* | / | / | -3 | 2 | 4
COc1cccc(C(=O)C(C#N)=C(SC)SC)c1 | 3 | 4 | i | -4 | 0 | / | /
CCN(CC(=O)NCc1ccc(Cl)cc1)C(=O)COc1cccc(Cl)c1 | 0 | -1 | i | 1 | -3 | / | /
CC(C)(C)C(=O)N1CCN(c2nc3ccc(Cl)cc3s2)CC1 | 1 | -9 | i | -26 | 0 | / | /
O=C(Cn1c2ccccc2c(=O)c2ccccc21)Nc1ccccc1F | -1 | 28* | + | -14 | -12 | -21 | -14
O=C(c1ccccc1NS(=O)(=O)c1ccc([N+](=O)[O-])cc1[N+](=O)[O-])N1O[C@@H]2C=C[C@H]1C2 | / | -6 | / | / | -4 | / | /
COc1ccc(-c2nn(-c3ccccc3)cc2C(N)=O)cc1OC | 0 | 1 | / | -6 | -1 | / | /
COc1ccc(-c2cn3c(n2)CCC3)cc1 | -3 | -4 | i | 5 | 10 | / | /
COC(=O)Cn1c(=NC(=O)c2cc(-c3cccs3)nc3ccccc23)sc2cc(S(N)(=O)=O)ccc21 | 1 | 78* | i | 13 | 2 | -20 | -15
N#Cc1ccc(/C=C\c2nccc3c2[nH]c2ccccc23)cc1 | 1 | 48* | i | -7 | 1 | -21 | -14
CCOc1ccc(NC(=O)CN(C)C(=O)c2ccc(=O)[nH]c2)cc1OCC | 0 | / | i | 11 | / | / | /
COc1cc(C(=O)OCC(=O)Nc2ccc(OC(F)F)cc2)cc(OC)c1OC | -1 | 3 | i | 4 | 4 | / | /
COC(=O)C1=CNC=C(C(=O)OC)C1c1ccccc1Cl | -1 | -3 | / | / | 4 | / | /
CC1CCCCN1CCNC(=O)c1ccc2c(=O)n(Cc3ccc(Cl)cc3)c(=S)[nH]c2c1 (centres undefined) | -1 | 0 | i | -1 | 2 | / | /
C=CCn1c2ccccc2c(=O)c2cc(C#CC3(O)CCCCC3)ccc21 | 0 | 150* | i | -6 | -22 | -21 | -14
Cc1c(CCC(=O)NCCCN2CCCC2=O)c(=O)oc2cc(O)ccc12 | 0 | 26* | i | -1 | 19 | -21 | -14
C=CCn1c2ccccc2c(=O)c2cc(C#CC[C@@H](C)O)ccc21 | -4 | -4 | / | / | -10 | / | /
SMILES | Bfl-1 A1 inh | procasp3 activ | Rce1 inhib | PolyA inhibitor | procasp7 counter | procasp7 triplic | proCasp3 confirm
O=C(NCc1cccnc1)C(=O)Nc1ccc([N+](=O)[O-])cc1 | 0 | 8 | i | 2 | -3 | / | /
O=C(CN1C(=O)c2cccc3cccc1c23)NCc1ccc2c(c1)OCO2 | / | 29* | i | 3 | 2 | 2 | 2
c1ccc2c(c1)[nH]c1c(N3CCOCC3)ncnc12 | 0 | 2 | i | -4 | -11 | / | /
C=CCSC1=N/C(=C\c2sccc2C)C(=O)S1 | -1 | 59* | i | -34 | 4 | -18 | -9
CCOc1ccc(NC(=O)CN(C)C(=O)c2ccc(C3SCCS3)cc2)cc1OCC | 0 | 21* | / | -17 | 6 | -1 | 2
Cc1ccsc1C(=O)OCC(=O)N1C(C)CCCC1C (centres undefined) | 0 | 7 | / | / | 13 | / | /
CC1(C)Cc2c(c(N3CCCC3)nc3sc(C(=O)Nc4ccccc4)c(N)c23)CO1 | -2 | 23* | i | -2 | 3 | 39* | 68*
COc1ccc(NC(=O)CS(=O)c2cccc(C(F)(F)F)c2)cc1 (centres undefined) | 0 | 0 | i | -4 | -6 | / | /
COc1ccccc1Nc1nc2c(C)cccc2cc1C#N | 1 | 40* | i | -16 | 18 | 80* | 94*
Cc1ccc(OCc2cc(C(=O)N(C)Cc3cnn(-c4ccccc4C)c3)no2)cn1 | -3 | 23* | i | -5 | 6 | 1 | 7
COCCN(C(=O)CSCC(=O)Nc1ccc(C)cc1)c1c(N)n(CC(C)C)c(=O)[nH]c1=O | 1 | 61* | / | / | 5 | 2 | 5
Cc1nc2c(sc3nc(N4CCOCC4)c4c(c32)CC(C)(C)OC4)c(-c2ccc(Cl)cc2)c1C(=O)O | -1 | 26* | i | 18 | -9 | -8 | -5
Cc1ccc(NC(=O)CSc2nnc(-c3cccnc3)o2)c(C)c1 | 1 | 23* | i | 8 | 2 | -17 | -5
COC(=O)/C=C/c1ccsc1NC(C)=O | 1 | -4 | i | 1 | 10 | / | /
